# Screening results deposited in PubChem BioAssay by Broad Institute.
# INS-1E GSIS act – primary screen for activators of insulin secretion dependent on glucose, INS-1E cells, GLuc reporter luminescence | activation, % at 16.6 µM | INS-1E GLuc reporter insulin secretion, 2-3 h | actives 0.61% (n = 370,000);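 active = lowest replicate activation of at least 40%, so every replicate reaches that level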
# ERAP1 inh – inhibitors of human ERAP1 aminopeptidase; Q9NZ08; inhibition, % at 10.7 µM; actives 0.15% (n = 340,000); AID 652197; recombinant ERAP1, Leu-AMC fluorescence, 60 min;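 active = mean replicate inhibition of at least 30%, or all replicates individually reaching that 30% level; inactive = mean below 30% and not every replicate reaching it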
# F508del corr – CFTR F508del correction in bronchial cells; CFBE cells, YFP halide quenching; stimulated with forskolin plus potentiator P3; % fluorescence drop versus neutral controls; activity (quench increase), % at 7.58 µM; actives 0.36% (n = 350,000);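 active = mean added fluorescence quench of at least 8% versus neutral control, with both replicates also reaching 8%; inconclusive = only one of the mean or replicate conditions met; inactive = mean below 8% and not both replicates reaching 8%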;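 also: cells transiently co-express mutant CFTR-F508del with the halide-sensitive YFP; corrector assay measuring rescue of mutant channel to the surface after 24 h compound exposure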
# DENV2 CPE rescue – DENV2-induced cell death inhibition | DENV2-infected cells, cytopathic effect rescue, plate reader | CPE inhibition, % at 9.99 µM | actives 1.7% (n = 350,000) | AID 651640; in the data active = CPE inhibition above about 20%, passing the limit was not always enough; inconclusive = no clear call, values can overlap the other calls; tested in BHK-21 cells
# miR-122 sensor – inhibitors of miR-122 in Huh7 cells; AID 602342; Huh7 miR-122 Renilla luciferase sensor, 48 h; neutral wells = 0, positive control = 100; activation (reporter increase), % at 12.5 µM; actives 0.3% (n = 340,000);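 active = mean replicate activation score at least 90 and every replicate individually at or above 90; inconclusive = only one of the two criteria met; inactive = neither criterion met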;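 also: higher luciferase means less miR-122 activity so hits act as miR-122 inhibitors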
# E-sel inducer – induces E-selectin expression in human endothelial cells; actives 0.37% (n = 260,000); P16581; HUVEC E-selectin immunofluorescence imaging; normalized: neutral wells 0, TNF-alpha wells 100; AID 686992; activation, % at 7.58 µM;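 active = mean E-selectin-positive cell signal at least 10% of the positive control, reached in at least 60% of replicates, without over 20% cell loss; inconclusive = no rule given, readout overlaps actives, possibly toxicity-flagged; inactive = the rest, including those meeting only one limit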
# Target sequence (P16581 whole entry, looked up): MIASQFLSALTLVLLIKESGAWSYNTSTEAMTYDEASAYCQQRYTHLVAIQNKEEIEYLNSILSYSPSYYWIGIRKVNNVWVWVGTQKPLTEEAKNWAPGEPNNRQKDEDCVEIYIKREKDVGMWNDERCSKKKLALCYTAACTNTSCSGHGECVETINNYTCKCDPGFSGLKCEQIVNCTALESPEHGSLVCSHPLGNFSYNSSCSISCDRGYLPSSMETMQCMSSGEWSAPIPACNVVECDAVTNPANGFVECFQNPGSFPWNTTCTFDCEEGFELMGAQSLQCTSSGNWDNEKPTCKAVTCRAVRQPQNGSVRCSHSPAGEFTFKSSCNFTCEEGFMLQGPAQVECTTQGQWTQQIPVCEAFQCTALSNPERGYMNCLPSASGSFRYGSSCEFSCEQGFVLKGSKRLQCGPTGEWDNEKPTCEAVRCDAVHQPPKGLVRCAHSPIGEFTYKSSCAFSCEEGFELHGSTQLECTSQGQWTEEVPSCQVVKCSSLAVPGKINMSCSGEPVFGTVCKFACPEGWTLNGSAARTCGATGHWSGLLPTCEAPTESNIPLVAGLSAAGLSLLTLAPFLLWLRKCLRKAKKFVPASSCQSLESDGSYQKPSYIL
#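 System: HUVEC / Compound: single concentration / Signal: immunofluorescence imaging / Read-out: percent E-selectin-positive cells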
# A number is an active result; – = inactive; ? = inconclusive; · = no result shown; ! = a repeat was not active; [ ] = dose if it differs, or a comment. This is a sample that favours compounds with a hit; in the whole collection about 2.6% have one here.
SMILES,INS-1E GSIS act,ERAP1 inh,F508del corr,DENV2 CPE rescue,miR-122 sensor,E-sel inducer
CCCNC(=O)N1CC2(C1)CN(C(=O)Nc1ccc(F)cc1)[C@H](CO)c1[nH]c3cc(OC)ccc3c12,–,–,–,23,·,–
Cc1ccc2cc(-c3noc(C(C)(C)C)n3)c(=O)[nH]c2c1,·,·,·,·,206,·
CNC[C@H]1OCCCC[C@@H](C)Oc2ccc(NC(=O)Cc3ccccc3)cc2C(=O)N([C@@H](C)CO)C[C@H]1C,–,–,–,–,–,–
O=C(COC(=O)COc1ccccc1)Nc1ncc([N+](=O)[O-])s1,–,–,–,–,·,–
CCCCn1c(CN2CCN(c3cccc(Cl)c3)CC2)nc2c1c(=O)[nH]c(=O)n2C,·,–,14,–,·,·
O=C(c1ccc(F)cc1)N1CC(=O)N2[C@@H](CO)[C@H](c3ccc(C#CC4CC4)cc3)[C@@H]2C1,–,–,–,41,·,–
Cc1noc(C)c1NC(=O)N(C)C[C@@H]1Oc2ccc(NC(=O)Cc3ccccc3)cc2CC(=O)N([C@H](C)CO)C[C@H]1C,–,–,–,–,–,–
O=C(c1ccccn1)N1CC2(C1)[C@H](c1ccccc1)[C@H](CO)N2Cc1ccc(F)cc1,–,–,–,–,·,–
C[C@H]1CN([C@@H](C)CO)C(=O)CCCn2cc(nn2)CO[C@H]1CN(C)S(=O)(=O)c1ccc(C#N)cc1,–,–,–,–,–,–
COc1ccc(CCNc2oc(-c3ccc(OC)c(OC)c3)nc2P(=O)(OC)OC)cc1OC,67.9,·,·,·,·,·
C[C@@H]1CCCCO[C@@H](CN(C)C(=O)Nc2ccc(F)cc2)[C@H](C)CN([C@H](C)CO)C(=O)c2cc(NC(=O)C3CCCCC3)ccc2O1,–,–,–,32,–,–
O=C(CCN1C(=O)/C(=C/c2cccs2)SC1=S)Nc1ccccc1O,–,–,–,–,–,30
CCCCCOC(=O)CCN1C(=O)/C(=C2\SC(=S)N(CCC(=O)OCCCCC)C2=O)SC1=S,·,–,–,–,–,–
O=C(c1ccc(F)cc1)N1CCC(C(=O)N2CCCc3ccccc32)CC1,–,–,–,31,–,–
Cc1noc(C)c1S(=O)(=O)Nc1ccc2c(c1)C(=O)N([C@@H](C)CO)C[C@@H](C)[C@@H](CN(C)C(=O)Nc1ccccc1)OCCCC[C@@H](C)O2,–,–,–,95,–,–
CCNc1nc(N)c(C(=O)C23CC4CC(CC(C4)C2)C3)s1,–,–,–,53,–,·
Cc1c(O)cnc2nn(-c3ccccc3)c(=N)n12,42,–,–,?,·,–
COc1ccccc1S(=O)(=O)N(C)C[C@H]1OCc2ccccc2-c2c(n(C)c3ccccc23)C(=O)N([C@@H](C)CO)C[C@@H]1C,–,–,–,–,·,–
CN(C)C(=O)[C@H]1[C@H](CO)[C@H]2Cn3c(cccc3=O)[C@H]2N1C(=O)C1CCCCC1,–,–,–,–,–,–
COc1ccc(S(=O)(=O)N(C)C[C@@H]2OCCCC[C@@H](C)Oc3ccc(NC(=O)CCCN(C)C)cc3C(=O)N([C@@H](C)CO)C[C@H]2C)cc1,–,–,–,–,–,–
C[C@@H]1CN([C@H](C)CO)S(=O)(=O)c2ccc(-c3ccc(F)cc3)cc2O[C@@H]1CN(C)S(C)(=O)=O,–,–,–,–,–,–
COC(=O)c1ccc(CS(=O)(=O)c2ccc(F)cc2)o1,–,–,9.5,–,–,·
O=C(C[C@@H]1CC[C@H]2[C@@H](COC[C@H](O)CN2C(=O)c2ccc(F)cc2)O1)Nc1ccc(-c2ccccc2)cc1,–,–,–,–,–,38
CCNC(=O)C[C@@H]1CC[C@H]2[C@@H](COC[C@@H](O)CN2S(=O)(=O)c2ccccc2F)O1,–,–,–,23,–,–
C[C@H](CO)N1C[C@H](C)[C@@H](CN(C)C(=O)Nc2ccccc2)Oc2ccc(NC(=O)c3ccncc3)cc2C1=O,–,64.7!,–,–,–,–
SMILES,INS-1E GSIS act,ERAP1 inh,F508del corr,DENV2 CPE rescue,miR-122 sensor,E-sel inducer
O=C(N/N=C/c1ccc(N2CCOCC2)cc1)c1ccncc1,–,–,–,72.3,–,·
CCc1ccccc1OCC(=O)NNCC(=O)Nc1cccc(C#N)c1,–,–,–,41,–,·
O=C(C[C@@H]1C=C[C@@H](NS(=O)(=O)c2ccc(F)cc2)[C@H](CO)O1)NCc1ccncn1,–,–,–,–,–,–
Cc1cc(C(=O)N/N=C/c2ccc([N+](=O)[O-])cc2)c2ccccc2n1,–,–,14.1,–,–,–
O=C(Nc1ccccc1)N[C@H]1CC[C@@H](CCn2cc(-c3ccccc3F)nn2)O[C@H]1CO,–,–,–,–,·,–
CCCNC(=O)Nc1ccc2c(c1)C(=O)N(C)[C@@H]1CC[C@@H](CC(=O)NCc3ccccc3)O[C@H]1CO2,–,–,–,–,–,–
Cc1cc2nc(-c3ccccc3O)[nH]c2cc1C,40,–,–,–,–,–
CCOC(=O)c1ccc(Nc2sc(C(=O)c3cccc([N+](=O)[O-])c3)c(N)c2C#N)cc1,–,–,11.6,–,·,–
CCOC1=C2CN(S(=O)(=O)c3ccc(C)cc3)[C@H](c3ccc(CC)cc3)C[C@@H]2N(S(=O)(=O)c2ccc(C)cc2)[C@H](c2ccccc2)C1,–,–,–,95,–,–
CNC[C@@H]1OCCCC[C@@H](C)Oc2ccc(NC(=O)Nc3c(C)noc3C)cc2C(=O)N([C@H](C)CO)C[C@H]1C,–,–,–,22,–,–
CN(C)CC(=O)N1[C@@H]2c3ccc(-c4ccccc4)c(=O)n3C[C@H]1[C@H](CO)[C@H]2C(=O)N1CCOCC1,–,–,–,–,–,–
COc1ccc2c3c(n(C)c2c1)[C@H](CO)N(C(C)=O)CC31CN(C(=O)NC(C)C)C1,–,·,–,?,·,–
O=C(c1ccc(Cl)c([N+](=O)[O-])c1)N(Cc1ccco1)C1CCS(=O)(=O)C1 (stereo not drawn),43.2,–,–,–,·,·
O=S(=O)(c1cccc(F)c1)N1CCN(C(=S)NCC2CCCO2)CC1 (stereo not drawn),–,–,–,–,·,–
C[C@H]1CN([C@@H](C)CO)S(=O)(=O)c2ccc(C3=CCCCC3)cc2O[C@@H]1CN(C)C(=O)Cc1ccncc1,–,–,8.5,–,–,–
C/C=C/c1ccc2c(c1)O[C@H](CN(C)S(=O)(=O)c1ccccc1)[C@H](C)CN([C@@H](C)CO)S2(=O)=O,–,–,–,–,268[16.7 µM],–
O=S(=O)(Nc1cccc2ncccc12)c1cccs1,·,·,·,·,234,·
c1ccc(-c2nn3c(-c4ccccc4)nnc3s2)cc1,·,·,·,·,–,·
C[C@H](O)C#Cc1ccc2c(c1)O[C@H](CN(C)C(=O)Nc1ccccc1)[C@@H](C)CN([C@H](C)CO)S2(=O)=O,–,·,–,–,–,–
